Broadly, the IC50 is the concentration that gives 50% inhibition. As usually defined, the EC50 is the midpoint of the concentration-response curve. Low values mean an effect from little substance, high ones a need for much substance. As a reminder, the inhibition is the share of the control response that was lost under treatment.

A value given as a limit tells only on which side of the number the result lay.

The target of test [1] is Serine/threonine-protein kinase pim-2 (Homo sapiens, UniProt Q9P1W9). Nature of the test: Inhibition of Pim2 (unknown origin) using luciferase-luciferin based ATP detection reagent by Kinase-Glo assay. To be noted: read-out: IC50. (Kinase-Glo reads ATP consumption through a luciferase reaction.)
Test [2] is described as follows: Growth inhibition of human HSC3 cells after 24 hrs by Clonogenic cell survival assay. The test is classed as functional, cell-based. To be noted: HSC-3, 24 h. The essentials:
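Two-dimensional colony formation (clonogenic survival) of human UM-UC-3 bladder carcinoma and HSC-3 oral squamous carcinoma cells, assessing the cytostatic effect on colony growth.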

For test [3], the target named is Serine/threonine-protein kinase pim-1 (Homo sapiens, UniProt P11309). The test can be described thus: Inhibition of Pim1 (unknown origin) using luciferase-luciferin based ATP detection reagent at 1 uM by Kinase-Glo assay.
In test [4] the target is NT-3 growth factor receptor (Homo sapiens) (UniProt Q16288). Nature of the test: Inhibition of TRKC (unknown origin) at 1 uM.
In test [5] the target is BDNF/NT-3 growth factors receptor (Homo sapiens) (UniProt Q16620). Nature of the test: Inhibition of TRKB (unknown origin) at 1 uM.
Test [6] concerns the target T1, Serine/threonine-protein kinase haspin (Homo sapiens) (UniProt Q8TF76).
T1 sequence (whole entry): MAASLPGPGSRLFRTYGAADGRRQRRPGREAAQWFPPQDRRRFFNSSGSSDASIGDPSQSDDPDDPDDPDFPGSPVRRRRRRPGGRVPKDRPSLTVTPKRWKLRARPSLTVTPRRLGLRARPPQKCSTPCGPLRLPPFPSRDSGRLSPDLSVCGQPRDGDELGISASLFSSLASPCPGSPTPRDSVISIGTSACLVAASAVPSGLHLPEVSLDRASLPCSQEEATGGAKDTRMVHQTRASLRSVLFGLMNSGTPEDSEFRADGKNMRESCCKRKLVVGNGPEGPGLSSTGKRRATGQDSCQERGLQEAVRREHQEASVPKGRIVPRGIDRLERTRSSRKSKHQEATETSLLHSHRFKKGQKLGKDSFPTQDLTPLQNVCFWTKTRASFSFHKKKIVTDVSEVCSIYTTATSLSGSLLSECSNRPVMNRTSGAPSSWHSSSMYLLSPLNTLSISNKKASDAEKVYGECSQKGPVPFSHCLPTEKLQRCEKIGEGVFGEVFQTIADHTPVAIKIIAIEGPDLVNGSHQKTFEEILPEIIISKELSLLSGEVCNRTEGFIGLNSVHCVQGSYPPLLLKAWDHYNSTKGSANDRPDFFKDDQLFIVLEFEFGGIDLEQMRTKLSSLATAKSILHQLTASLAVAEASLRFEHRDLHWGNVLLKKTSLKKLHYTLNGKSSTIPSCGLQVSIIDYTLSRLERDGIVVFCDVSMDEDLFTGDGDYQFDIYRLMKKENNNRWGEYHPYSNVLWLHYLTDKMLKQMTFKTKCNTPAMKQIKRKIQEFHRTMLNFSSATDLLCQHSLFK
Nature of the test: Inhibition of Haspin (unknown origin) at 1 uM.

Test [7] addresses T2, Muscle, skeletal receptor tyrosine-protein kinase (Homo sapiens) (UniProt O15146).
T2 sequence (whole entry): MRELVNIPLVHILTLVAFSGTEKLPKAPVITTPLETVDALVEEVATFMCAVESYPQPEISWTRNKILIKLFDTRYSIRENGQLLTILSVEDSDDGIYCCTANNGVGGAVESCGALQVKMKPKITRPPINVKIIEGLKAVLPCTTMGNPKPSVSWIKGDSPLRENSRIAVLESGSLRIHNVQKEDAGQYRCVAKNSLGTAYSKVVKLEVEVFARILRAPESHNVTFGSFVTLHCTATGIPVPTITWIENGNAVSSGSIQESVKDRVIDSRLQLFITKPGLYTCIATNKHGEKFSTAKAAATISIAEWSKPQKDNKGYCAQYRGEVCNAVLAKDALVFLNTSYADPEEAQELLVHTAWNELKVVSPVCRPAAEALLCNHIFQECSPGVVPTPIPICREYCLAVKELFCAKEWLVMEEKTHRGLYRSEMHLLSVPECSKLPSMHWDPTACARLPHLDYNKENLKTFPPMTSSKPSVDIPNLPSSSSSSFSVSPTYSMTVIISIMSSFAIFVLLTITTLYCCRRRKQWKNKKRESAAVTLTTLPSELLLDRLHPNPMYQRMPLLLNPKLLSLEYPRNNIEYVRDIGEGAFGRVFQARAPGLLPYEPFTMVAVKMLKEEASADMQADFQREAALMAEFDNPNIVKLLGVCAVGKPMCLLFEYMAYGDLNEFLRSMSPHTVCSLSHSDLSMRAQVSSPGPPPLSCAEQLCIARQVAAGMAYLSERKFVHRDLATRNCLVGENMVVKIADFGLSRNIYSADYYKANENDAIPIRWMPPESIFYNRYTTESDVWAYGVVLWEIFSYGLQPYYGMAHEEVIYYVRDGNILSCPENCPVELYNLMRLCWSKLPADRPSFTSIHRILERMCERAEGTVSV
The test can be described thus: Inhibition of MUSK (unknown origin) at 1 uM.

The target in test [8] is Tyrosine-protein kinase Yes (Homo sapiens) (UniProt P07947). Nature of the test: Inhibition of YES1 (unknown origin) at 1 uM.
For test [9], the target named is Casein kinase II subunit alpha (Homo sapiens) (UniProt P68400). Nature of the test: Inhibition of CK2a (unknown origin) at 1 uM.
Test [10] concerns the target Homeodomain-interacting protein kinase 2 (Homo sapiens) (UniProt Q9H2X6). The test can be described thus: Inhibition of HIPK2 (unknown origin) at 1 uM.
The target in test [11] is Tyrosine-protein kinase Fyn (Homo sapiens) (UniProt P06241). The test can be described thus: Inhibition of FYN (unknown origin) at 1 uM.
The target of test [12] is Receptor-type tyrosine-protein kinase FLT3 (Homo sapiens) (UniProt P36888). To be noted: 1 uM.
Chain of Receptor-type tyrosine-protein kinase FLT3 (Homo sapiens) (P36888 whole entry): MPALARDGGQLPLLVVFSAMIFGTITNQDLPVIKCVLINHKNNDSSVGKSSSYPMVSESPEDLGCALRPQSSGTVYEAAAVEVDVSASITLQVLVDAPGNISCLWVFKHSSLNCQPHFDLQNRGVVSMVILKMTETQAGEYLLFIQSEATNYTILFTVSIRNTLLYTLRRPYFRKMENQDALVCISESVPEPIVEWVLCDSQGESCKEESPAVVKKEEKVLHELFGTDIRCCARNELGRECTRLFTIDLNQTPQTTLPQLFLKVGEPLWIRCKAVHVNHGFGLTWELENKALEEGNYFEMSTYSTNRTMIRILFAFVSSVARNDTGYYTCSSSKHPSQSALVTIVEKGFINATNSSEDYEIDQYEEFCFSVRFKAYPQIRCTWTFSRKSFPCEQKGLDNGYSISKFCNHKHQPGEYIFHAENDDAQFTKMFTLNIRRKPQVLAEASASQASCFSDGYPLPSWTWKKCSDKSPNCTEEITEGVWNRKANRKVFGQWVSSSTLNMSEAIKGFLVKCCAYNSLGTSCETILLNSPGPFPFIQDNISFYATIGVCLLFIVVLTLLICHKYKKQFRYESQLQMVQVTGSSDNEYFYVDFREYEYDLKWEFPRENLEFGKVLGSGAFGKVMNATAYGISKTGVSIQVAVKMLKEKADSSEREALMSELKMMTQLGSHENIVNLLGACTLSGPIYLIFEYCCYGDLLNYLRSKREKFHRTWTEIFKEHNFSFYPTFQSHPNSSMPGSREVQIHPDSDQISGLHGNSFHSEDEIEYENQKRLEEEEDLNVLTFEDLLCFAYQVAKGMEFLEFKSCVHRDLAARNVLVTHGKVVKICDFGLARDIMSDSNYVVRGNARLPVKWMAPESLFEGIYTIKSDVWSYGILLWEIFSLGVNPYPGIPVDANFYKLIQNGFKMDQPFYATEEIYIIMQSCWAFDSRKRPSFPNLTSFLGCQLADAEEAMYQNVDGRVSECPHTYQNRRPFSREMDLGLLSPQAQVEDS

Chain of Tyrosine-protein kinase Yes (Homo sapiens) (P07947 2-543 limits assumed): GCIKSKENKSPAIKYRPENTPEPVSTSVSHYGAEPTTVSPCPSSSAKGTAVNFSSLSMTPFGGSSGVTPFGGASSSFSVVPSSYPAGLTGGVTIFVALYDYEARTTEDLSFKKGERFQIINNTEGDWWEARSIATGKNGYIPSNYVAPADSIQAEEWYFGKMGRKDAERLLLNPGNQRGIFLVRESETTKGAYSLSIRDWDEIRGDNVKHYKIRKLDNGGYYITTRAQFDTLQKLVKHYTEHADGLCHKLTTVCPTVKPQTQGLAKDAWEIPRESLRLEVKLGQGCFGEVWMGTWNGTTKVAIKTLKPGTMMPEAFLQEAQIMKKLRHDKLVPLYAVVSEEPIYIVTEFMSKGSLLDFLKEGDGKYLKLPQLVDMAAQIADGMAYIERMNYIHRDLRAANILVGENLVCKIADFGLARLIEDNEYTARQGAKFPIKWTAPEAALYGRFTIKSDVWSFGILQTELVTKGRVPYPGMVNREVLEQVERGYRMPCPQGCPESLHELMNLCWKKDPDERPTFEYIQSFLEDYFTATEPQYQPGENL
Chain of NT-3 growth factor receptor (Homo sapiens) (Q16288 32-839 limits assumed): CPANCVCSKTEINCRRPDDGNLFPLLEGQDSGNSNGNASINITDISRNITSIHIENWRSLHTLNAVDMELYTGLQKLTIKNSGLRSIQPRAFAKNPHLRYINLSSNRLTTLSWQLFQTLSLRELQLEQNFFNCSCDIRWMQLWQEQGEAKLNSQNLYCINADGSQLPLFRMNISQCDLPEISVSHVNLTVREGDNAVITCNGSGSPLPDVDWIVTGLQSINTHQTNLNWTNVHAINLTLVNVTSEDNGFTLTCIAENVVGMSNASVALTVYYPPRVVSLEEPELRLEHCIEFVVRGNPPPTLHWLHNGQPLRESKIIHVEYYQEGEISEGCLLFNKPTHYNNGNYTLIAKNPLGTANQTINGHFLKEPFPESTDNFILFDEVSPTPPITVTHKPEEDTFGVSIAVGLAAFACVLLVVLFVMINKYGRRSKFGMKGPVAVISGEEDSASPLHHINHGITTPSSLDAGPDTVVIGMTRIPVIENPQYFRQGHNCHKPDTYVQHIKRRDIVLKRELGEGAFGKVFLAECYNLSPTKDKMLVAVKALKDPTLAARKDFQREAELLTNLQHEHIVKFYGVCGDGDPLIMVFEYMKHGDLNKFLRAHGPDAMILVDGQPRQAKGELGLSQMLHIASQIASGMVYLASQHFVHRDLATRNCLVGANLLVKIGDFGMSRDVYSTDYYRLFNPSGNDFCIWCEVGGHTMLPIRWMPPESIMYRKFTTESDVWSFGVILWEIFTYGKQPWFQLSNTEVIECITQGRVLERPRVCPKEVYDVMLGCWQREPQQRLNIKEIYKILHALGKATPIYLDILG
Chain of Casein kinase II subunit alpha (Homo sapiens) (P68400 whole entry, looked up): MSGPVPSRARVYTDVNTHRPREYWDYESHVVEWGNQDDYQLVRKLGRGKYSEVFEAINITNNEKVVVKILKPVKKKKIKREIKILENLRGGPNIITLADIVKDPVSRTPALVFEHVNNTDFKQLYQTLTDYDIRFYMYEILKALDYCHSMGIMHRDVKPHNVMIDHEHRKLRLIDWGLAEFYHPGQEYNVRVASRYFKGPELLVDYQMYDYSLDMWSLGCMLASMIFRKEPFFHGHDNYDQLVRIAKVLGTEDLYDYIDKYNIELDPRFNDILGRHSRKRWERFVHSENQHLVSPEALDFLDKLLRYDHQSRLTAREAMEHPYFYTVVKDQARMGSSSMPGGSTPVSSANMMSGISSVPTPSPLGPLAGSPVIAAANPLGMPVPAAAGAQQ
Chain of Serine/threonine-protein kinase pim-1 (P11309 whole entry, looked up): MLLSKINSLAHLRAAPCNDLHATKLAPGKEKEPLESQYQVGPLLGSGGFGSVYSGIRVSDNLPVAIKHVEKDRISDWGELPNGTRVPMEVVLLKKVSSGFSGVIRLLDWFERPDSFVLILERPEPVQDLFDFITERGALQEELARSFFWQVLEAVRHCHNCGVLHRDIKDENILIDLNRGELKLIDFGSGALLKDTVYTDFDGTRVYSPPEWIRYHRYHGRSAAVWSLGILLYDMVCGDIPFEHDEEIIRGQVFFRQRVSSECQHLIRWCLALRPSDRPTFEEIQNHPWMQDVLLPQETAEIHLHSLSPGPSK
Chain of BDNF/NT-3 growth factors receptor (Homo sapiens) (Q16620 32-822 limits assumed): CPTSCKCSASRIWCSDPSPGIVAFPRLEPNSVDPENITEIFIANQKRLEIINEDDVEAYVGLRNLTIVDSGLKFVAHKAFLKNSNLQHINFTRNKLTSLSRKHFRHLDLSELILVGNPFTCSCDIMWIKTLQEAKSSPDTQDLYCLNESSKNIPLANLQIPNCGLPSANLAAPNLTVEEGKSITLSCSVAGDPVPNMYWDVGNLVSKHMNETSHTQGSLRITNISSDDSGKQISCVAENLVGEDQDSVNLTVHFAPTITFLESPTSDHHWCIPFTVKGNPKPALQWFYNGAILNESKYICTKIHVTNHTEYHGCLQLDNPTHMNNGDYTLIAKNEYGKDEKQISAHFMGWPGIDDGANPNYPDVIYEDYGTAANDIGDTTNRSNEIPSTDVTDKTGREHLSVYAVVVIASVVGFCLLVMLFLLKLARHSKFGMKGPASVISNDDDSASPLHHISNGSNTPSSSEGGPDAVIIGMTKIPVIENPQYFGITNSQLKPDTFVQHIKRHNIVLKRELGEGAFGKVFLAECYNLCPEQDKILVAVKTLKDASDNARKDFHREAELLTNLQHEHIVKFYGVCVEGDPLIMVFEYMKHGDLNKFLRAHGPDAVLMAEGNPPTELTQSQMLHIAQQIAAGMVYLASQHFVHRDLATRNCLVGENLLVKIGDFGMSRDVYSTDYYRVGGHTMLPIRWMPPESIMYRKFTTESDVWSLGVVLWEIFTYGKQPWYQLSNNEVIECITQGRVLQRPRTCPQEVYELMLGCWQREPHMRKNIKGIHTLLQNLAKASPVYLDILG
Chain of Serine/threonine-protein kinase pim-2 (Q9P1W9 whole entry): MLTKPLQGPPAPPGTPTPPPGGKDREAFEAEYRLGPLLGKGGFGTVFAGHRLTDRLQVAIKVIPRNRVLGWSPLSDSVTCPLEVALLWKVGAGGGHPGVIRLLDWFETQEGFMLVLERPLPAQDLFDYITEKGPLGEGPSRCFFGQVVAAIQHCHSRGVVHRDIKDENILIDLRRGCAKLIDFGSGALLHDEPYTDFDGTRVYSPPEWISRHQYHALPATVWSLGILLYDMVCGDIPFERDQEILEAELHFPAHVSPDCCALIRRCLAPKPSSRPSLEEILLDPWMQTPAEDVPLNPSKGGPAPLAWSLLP
Chain of Tyrosine-protein kinase Fyn (Homo sapiens) (P06241 2-537 limits assumed): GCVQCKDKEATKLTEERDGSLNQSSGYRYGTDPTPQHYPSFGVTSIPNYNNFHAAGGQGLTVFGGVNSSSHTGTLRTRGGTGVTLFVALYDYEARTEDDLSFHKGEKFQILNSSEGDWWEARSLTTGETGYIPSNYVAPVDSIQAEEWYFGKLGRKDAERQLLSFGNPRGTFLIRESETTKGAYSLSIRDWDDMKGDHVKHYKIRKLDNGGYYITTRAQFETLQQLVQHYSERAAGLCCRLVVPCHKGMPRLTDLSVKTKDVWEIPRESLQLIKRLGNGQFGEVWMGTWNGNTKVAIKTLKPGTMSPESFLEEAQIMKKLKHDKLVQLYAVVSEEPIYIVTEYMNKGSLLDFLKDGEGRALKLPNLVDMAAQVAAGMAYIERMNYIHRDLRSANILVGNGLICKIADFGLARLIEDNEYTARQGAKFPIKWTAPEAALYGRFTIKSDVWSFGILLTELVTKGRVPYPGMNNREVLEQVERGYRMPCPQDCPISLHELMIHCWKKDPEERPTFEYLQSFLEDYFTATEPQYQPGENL

For `CC(C)(O)[C@H]1CC[C@H](Nc2ccn3ncc(-c4cccc(Cl)c4)c3n2)CC1`, the IC50 in [1] was 228 nM. The molecule further registered an EC50 in [2] of 600 nM. For the same molecule, the inhibition was greater than 98% in test [3]; 96% in [4]; greater than 90% in test [5]; greater than 80% in [6]; greater than 80% in test [7]; greater than 50% in [8]. Moreover, the inhibition in test [9] is greater than 50%; in test [10], greater than 50%; in test [11] it was greater than 50%; in test [12], greater than 90%.
